Results published in PMC7064934 (Environmental Toxicology and Chemistry, 2019).

Tests used:
Folsomia candida = experiment: Collembolan reproduction test; format: in vivo; conditions: F. candida; for Times more toxic to survival than its commercial formulation: pure compound vs formulation (LC50)
Outline: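 LUFA 2.2 soil spiked with aqueous pure compound or commercial formulation to 50% WHC; nominal control and 0.04–10.0 mg a.s./kg dry soil. Ten 10–12-d-old synchronized juveniles per 30 g soil, 5 replicates, weekly yeast and water top-up. Held 28 d at 20 ± 2 °C, 75% RH. Animals counted by flotation and image analysis. Log-logistic LC50/EC50 fitted on nominal concentrations.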

[1] = format: physicochemical; conditions: E. andrei test soil, nominal 10 thiamethoxam, t=56 days
Outline: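 Soil (5 g) sampled from replicate jar 4 on days 0, 28 and/or 56 and stored at –20 °C. Extracted by QuEChERS and analysed by reverse-phase LC–MS/MS at an external lab; detection limit 0.01 mg a.s./kg dry soil. Soils were also screened for the parent's conversion product. DT50 derived as ln(2)/k from first-order decay without lag.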

Eisenia andrei = experiment: Earthworm reproduction test; format: in vivo
Outline: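 Clitellate 2-mo synchronized worms acclimatized 24 h in clean soil, washed and weighed. Ten per ~600 g spiked LUFA 2.2 soil (nominal 0.04–10.0 mg a.s./kg dry soil, pure or formulation), 4 replicates, horse manure as food, 20 ± 2 °C, 75% RH. Survival and weight change read on day 28. Juveniles extracted on day 56 in a 60 °C water bath. Log-logistic LC50/EC50 fitted on nominal concentrations.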

[2] = octanol/water partition coefficient at pH 7, 20 °C; ref University of Hertfordshire 2018; cited from earlier work
earthworm = conditions: survival; ref National Registration Authority for Agricultural and Veterinary Chemicals (2001); cited from earlier work
E. fetida = conditions: cited from earlier work

For O=[N+]([O-])NC1=NCCN1Cc1ccc(Cl)nc1 [Imidacloprid, imidacloprid], the “Times more toxic to reproduction than its commercial formulation” value (Folsomia candida; pure compound vs formulation (EC50)) was 4.

For CN1COCN(Cc2cnc(Cl)s2)/C1=N\[N+](=O)[O-] [Thiamethoxam, thiamethoxam], the “Concentration of clothianidin measured (conversion product of thiamethoxam)” value [1] is listed as 0.09 mg a.s./kg dry soil, the “Toxicity to E. andrei at the concentrations tested (in words)” value (Eisenia andrei; highest concentration tested 10 mg a.s./kg dry soil, survival and reproduction) is listed as “no toxicity” and the “Log K OW” value [2] is listed as “–0.13”. The “LC50, acute toxicity tests (14 d)” value (earthworm) was over 1000 mg a.s./kg dry soil.

For C/C(=N\C#N)N(C)Cc1ccc(Cl)nc1 [Acetamiprid, acetamiprid], the EC50s (E. fetida; ref Wang et al. (2012), Ge et al. (2018), Wang et al. (2015)) is listed as “approximately 0.30 mg a.s/kg dry soil”, the “Times more toxic to survival than its commercial formulation” value (Folsomia candida) is listed as 3 and the “Times more toxic to survival than its commercial formulation” value (Folsomia candida; listed as acetamiprid) is listed as 4. For the same molecule, the “Times more toxic to the survival of the earthworms compared with thiacloprid” value (Eisenia andrei; E. andrei, LC50 comparison) was 10 and the “Log K OW” value [2] was 0.8.

In the case of CN/C(=N\[N+](=O)[O-])NCc1cnc(Cl)s1 [Clothianidin, clothianidin], the “Times more toxic than thiacloprid” value (Folsomia candida; LC50 comparison) is given as “approximately 100” and the “Log K OW” value [2] is given as 0.95.

In the case of N#C/N=C1\SCCN1Cc1ccc(Cl)nc1 [Thiacloprid, thiacloprid], the LC50 (E. fetida; ref Feng et al. (2015)) is listed as 8.43 mg/kg and the “Times more toxic to reproduction than to survival” value (Folsomia candida) is listed as “approximately 3”.
